Source: publication PMC4929832 (Nature, 2016)

What was measured:
AKT2 = AKT2 (Homo sapiens, UniProt P31751); experiment: kinase panel; format: biochemical
CK1-GAMMA3 = CK1-GAMMA3 (Homo sapiens, UniProt Q9Y6M4); experiment: kinase panel; format: biochemical
ROS = ROS (Homo sapiens, UniProt P08922); experiment: kinase panel; format: biochemical
MARK1 = MARK1 (Homo sapiens, UniProt Q9P0L2); experiment: kinase panel; format: biochemical
SGK1 = SGK1 (Homo sapiens, UniProt O00141); experiment: kinase panel; format: biochemical
CSK = CSK (Homo sapiens, UniProt P41240); experiment: kinase panel; format: biochemical
HCK = HCK (Homo sapiens, UniProt P08631); experiment: kinase panel; format: biochemical
MER = MER (Homo sapiens, UniProt Q12866); experiment: kinase panel; format: biochemical
MKNK1 = MKNK1 (Homo sapiens, UniProt Q9BUB5); experiment: kinase panel; format: biochemical
MKNK1, sequence (Q9BUB5 whole entry): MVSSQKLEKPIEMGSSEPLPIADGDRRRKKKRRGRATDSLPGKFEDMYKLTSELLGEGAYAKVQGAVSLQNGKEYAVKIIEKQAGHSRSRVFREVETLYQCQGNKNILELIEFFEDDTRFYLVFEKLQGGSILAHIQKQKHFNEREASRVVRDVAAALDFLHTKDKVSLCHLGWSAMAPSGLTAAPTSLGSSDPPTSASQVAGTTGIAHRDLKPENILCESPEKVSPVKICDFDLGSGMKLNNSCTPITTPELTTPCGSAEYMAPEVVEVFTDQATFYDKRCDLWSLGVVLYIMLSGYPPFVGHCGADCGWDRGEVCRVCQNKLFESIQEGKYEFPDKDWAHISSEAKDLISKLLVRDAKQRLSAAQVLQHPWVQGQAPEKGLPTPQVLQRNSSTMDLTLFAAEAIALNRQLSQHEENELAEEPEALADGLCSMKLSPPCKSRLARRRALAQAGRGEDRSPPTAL

MRCK-ALPHA = MRCK-ALPHA (Homo sapiens, UniProt Q5VT25); experiment: kinase panel; format: biochemical
PIM3 = PIM3 (Homo sapiens, UniProt Q86V86); experiment: kinase panel; format: biochemical
INSR = INSR (Homo sapiens, UniProt P06213); experiment: kinase panel; format: biochemical
SRPK2 = SRPK2 (Homo sapiens, UniProt P78362); experiment: kinase panel; format: biochemical
SRPK2, sequence (P78362 whole entry): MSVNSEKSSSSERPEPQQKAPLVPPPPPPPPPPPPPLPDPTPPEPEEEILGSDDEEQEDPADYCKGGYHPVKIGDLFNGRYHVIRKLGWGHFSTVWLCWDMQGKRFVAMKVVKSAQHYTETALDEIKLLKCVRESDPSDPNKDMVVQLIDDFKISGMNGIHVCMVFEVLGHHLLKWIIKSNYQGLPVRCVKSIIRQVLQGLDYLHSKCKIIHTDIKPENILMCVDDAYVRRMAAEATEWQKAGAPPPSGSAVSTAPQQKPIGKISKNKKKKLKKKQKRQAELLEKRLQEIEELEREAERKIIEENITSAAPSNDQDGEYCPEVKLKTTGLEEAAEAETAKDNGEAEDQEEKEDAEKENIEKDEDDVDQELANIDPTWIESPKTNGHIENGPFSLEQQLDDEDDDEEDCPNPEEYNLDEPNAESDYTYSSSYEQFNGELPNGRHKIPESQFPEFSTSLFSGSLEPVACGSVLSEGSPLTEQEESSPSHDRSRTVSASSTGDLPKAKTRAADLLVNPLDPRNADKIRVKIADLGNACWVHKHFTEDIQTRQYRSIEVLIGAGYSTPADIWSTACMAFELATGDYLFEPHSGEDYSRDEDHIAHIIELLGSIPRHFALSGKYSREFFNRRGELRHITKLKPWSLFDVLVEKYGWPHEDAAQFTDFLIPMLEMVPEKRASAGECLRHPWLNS

BRSK2 = BRSK2 (Homo sapiens, UniProt Q8IWQ3); experiment: kinase panel; format: biochemical
IRAK4 = IRAK4 (Homo sapiens, UniProt Q9NWZ3); experiment: kinase panel; format: biochemical
CAMK1A = CAMK1A (Homo sapiens, UniProt Q14012); experiment: kinase panel; format: biochemical
CAMK1A, sequence (Q14012 whole entry): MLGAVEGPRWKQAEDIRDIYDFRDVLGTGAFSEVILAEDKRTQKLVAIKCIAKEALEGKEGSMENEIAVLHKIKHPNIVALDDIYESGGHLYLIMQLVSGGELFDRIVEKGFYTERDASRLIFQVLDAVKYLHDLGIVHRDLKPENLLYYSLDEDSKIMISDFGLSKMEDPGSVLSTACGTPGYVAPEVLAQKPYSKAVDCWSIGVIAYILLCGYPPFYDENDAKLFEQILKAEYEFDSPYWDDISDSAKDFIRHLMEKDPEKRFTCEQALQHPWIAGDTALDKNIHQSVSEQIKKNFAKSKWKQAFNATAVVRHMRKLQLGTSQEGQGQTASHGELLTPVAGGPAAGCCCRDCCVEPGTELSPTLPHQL

CAMK1D = CAMK1D (Homo sapiens, UniProt Q8IU85); experiment: kinase panel; format: biochemical
TAOK2 = TAOK2 (Homo sapiens, UniProt Q9UL54); experiment: kinase panel; format: biochemical
JAK2 = JAK2 (Homo sapiens, UniProt O60674); experiment: kinase panel; format: biochemical
EPH-B1 = EPH-B1 (Homo sapiens, UniProt P54762); experiment: kinase panel; format: biochemical
EPH-B1, sequence (P54762 18-984): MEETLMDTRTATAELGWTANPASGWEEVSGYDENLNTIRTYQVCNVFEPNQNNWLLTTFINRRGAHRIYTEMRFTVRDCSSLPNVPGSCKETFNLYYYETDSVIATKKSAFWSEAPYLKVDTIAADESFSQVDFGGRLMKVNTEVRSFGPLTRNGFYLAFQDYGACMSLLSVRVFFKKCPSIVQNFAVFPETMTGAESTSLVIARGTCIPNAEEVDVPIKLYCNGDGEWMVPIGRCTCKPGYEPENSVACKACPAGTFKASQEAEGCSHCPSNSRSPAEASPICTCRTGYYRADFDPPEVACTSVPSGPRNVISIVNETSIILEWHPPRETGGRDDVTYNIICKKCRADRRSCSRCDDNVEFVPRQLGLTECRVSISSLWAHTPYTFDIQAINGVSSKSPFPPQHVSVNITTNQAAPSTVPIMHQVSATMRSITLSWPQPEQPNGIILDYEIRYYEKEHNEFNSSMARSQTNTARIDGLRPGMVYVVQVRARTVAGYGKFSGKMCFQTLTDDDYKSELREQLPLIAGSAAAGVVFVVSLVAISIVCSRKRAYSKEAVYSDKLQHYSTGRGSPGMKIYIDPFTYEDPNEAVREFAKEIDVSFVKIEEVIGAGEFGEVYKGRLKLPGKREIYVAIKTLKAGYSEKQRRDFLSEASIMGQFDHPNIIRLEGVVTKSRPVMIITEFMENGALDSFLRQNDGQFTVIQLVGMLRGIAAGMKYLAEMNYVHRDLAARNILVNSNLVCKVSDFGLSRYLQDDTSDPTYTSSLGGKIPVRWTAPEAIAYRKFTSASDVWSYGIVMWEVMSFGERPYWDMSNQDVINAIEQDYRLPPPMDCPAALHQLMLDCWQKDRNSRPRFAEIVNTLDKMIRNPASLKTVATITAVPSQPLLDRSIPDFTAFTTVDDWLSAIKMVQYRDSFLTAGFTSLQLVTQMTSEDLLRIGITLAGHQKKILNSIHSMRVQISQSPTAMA

PLK1 = PLK1 (Homo sapiens, UniProt P53350); experiment: kinase panel; format: biochemical
EPH-B4 = EPH-B4 (Homo sapiens, UniProt P54760); experiment: kinase panel; format: biochemical
PLK3 = PLK3 (Homo sapiens, UniProt Q9H4B4); experiment: kinase panel; format: biochemical
TNK1 = TNK1 (Homo sapiens, UniProt Q13470); experiment: kinase panel; format: biochemical
CDK2-CYCLINE = CDK2-CYCLINE (Homo sapiens, UniProt P24941); experiment: kinase panel; format: biochemical
PRAK = PRAK (Homo sapiens, UniProt Q8IW41); experiment: kinase panel; format: biochemical
TRKA = TRKA (Homo sapiens, UniProt P04629); experiment: kinase panel; format: biochemical
FER = FER (Homo sapiens, UniProt P16591); experiment: kinase panel; format: biochemical
PRKD3 = PRKD3 (Homo sapiens, UniProt O94806); experiment: kinase panel; format: biochemical
TTK = TTK (Homo sapiens, UniProt P33981); experiment: kinase panel; format: biochemical
CHEK1 = CHEK1 (Homo sapiens, UniProt O14757); experiment: kinase panel; format: biochemical
MAP4K2 = MAP4K2 (Homo sapiens, UniProt Q12851); experiment: kinase panel; format: biochemical
PAK2 = PAK2 (Homo sapiens, UniProt Q13177); experiment: kinase panel; format: biochemical
YES = YES (Homo sapiens, UniProt P07947); experiment: kinase panel; format: biochemical
Muscarinic M1 receptor = Muscarinic M1 receptor (Homo sapiens, UniProt P11229); experiment: Muscarinic M1 receptor assay; format: binding
Nicotinic (CNS) Receptor = experiment: Nicotinic; format: binding; conditions: human IMR32 cells
[1] = biological target: Pregnane X Receptor (PXR; SXR) (Homo sapiens, UniProt O75469); experiment: Pregnane X Receptor; format: binding
H1975 cells = experiment: Proliferation assay; format: cell-based
Method in brief: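 Cells were maintained in 10% FBS/RPMI with penicillin/streptomycin and plated at 500 cells/well in 10% FBS RPMI. Serially diluted test compound was pin-transferred. Viability was read after 3 days by CellTiter-Glo luminescence and normalized to 0.1% DMSO-treated cells and empty wells. EC50 was obtained by non-linear regression curve fitting.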

[2] = system: L858R/T790M-mutant lung cancer (genetically engineered mice); experiment: Mouse efficacy study, tumor volume by MRI; format: in vivo; conditions: EAI045 alone 60 mg/kg oral once daily, 4 weeks
[3] = biological target: EGFR L858R/T790M in H1975 cells (Homo sapiens, UniProt P00533, L858R/T790M); experiment: EGFR phosphorylation by western blotting; format: cell-based; conditions: western blot, 3h

ROS, sequence (P08922 28-2347): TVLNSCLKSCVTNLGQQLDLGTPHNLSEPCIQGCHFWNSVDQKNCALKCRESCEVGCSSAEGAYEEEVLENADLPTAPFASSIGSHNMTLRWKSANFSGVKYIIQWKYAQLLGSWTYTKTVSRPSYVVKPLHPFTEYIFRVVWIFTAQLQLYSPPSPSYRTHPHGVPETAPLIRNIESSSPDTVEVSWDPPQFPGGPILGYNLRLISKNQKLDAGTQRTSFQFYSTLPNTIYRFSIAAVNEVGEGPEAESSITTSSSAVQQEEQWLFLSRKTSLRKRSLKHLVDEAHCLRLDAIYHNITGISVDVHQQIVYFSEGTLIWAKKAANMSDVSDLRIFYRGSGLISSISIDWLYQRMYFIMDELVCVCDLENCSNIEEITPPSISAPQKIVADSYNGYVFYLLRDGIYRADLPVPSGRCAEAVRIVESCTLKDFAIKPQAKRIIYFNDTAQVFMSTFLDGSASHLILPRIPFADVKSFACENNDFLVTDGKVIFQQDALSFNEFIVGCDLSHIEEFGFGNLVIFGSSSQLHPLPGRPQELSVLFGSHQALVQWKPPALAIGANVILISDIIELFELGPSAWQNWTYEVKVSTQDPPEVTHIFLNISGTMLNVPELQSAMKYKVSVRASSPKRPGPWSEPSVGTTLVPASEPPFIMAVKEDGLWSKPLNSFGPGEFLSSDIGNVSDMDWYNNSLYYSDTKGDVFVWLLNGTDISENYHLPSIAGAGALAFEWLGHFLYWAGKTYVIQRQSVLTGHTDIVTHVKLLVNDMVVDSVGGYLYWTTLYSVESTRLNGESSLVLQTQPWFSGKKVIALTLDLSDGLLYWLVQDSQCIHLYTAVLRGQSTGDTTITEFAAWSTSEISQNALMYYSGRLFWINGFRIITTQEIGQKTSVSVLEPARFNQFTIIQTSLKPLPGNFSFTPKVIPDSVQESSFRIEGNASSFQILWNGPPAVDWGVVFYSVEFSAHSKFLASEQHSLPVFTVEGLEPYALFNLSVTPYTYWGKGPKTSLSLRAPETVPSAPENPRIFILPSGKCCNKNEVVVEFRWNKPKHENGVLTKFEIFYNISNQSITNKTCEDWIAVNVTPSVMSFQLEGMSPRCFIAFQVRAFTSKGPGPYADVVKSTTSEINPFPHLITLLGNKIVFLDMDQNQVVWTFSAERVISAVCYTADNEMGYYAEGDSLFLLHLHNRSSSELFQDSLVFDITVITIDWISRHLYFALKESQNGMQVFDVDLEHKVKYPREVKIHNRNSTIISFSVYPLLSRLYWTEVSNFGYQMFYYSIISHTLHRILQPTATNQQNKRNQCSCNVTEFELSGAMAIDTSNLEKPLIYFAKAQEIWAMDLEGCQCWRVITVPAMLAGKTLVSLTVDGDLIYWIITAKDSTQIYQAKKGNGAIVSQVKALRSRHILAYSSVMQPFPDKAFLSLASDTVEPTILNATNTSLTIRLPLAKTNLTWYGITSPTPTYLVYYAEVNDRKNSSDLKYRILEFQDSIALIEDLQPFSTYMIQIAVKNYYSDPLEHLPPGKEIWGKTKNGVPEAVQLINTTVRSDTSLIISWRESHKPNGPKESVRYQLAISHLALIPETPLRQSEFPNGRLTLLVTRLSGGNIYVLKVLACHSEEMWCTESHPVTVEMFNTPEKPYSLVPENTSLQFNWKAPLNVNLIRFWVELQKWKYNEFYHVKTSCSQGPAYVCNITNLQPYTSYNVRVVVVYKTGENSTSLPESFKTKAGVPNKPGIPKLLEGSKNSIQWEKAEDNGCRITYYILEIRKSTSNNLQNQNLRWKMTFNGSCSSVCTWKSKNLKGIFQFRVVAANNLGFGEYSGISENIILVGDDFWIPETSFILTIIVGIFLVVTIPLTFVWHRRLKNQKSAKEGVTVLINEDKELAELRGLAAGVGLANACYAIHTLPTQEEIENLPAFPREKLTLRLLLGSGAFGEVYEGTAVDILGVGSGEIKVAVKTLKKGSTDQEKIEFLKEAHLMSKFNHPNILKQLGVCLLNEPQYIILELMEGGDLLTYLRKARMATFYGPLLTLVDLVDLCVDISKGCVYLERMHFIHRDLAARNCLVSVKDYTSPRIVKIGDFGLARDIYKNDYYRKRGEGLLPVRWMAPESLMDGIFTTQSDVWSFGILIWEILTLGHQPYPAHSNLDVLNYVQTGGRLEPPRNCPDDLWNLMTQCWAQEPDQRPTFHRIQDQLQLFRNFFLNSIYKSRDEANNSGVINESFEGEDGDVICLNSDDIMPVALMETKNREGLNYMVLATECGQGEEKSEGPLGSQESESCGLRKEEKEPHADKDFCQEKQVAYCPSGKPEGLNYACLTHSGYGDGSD

inhibition at 1 µM (AKT2): 0% | inhibition at 1 µM (CK1-GAMMA3): 6% | inhibition at 1 µM (ROS): 1% | inhibition at 1 µM (MARK1): 0% | inhibition at 1 µM (SGK1): 6% | inhibition at 1 µM (CSK): 0% | inhibition at 1 µM (HCK): 0% | inhibition at 1 µM (MER): 8% | inhibition at 1 µM (MKNK1): 0% | inhibition at 1 µM (MRCK-ALPHA): 0% | inhibition at 1 µM (PIM3): 1% | inhibition at 1 µM (INSR): 0% | inhibition at 1 µM (SRPK2): 10% | inhibition at 1 µM (BRSK2): 0% | inhibition at 1 µM (IRAK4): 0% | inhibition at 1 µM (CAMK1A): 0% | inhibition at 1 µM (CAMK1D): 0% | inhibition at 1 µM (TAOK2): 0% | inhibition at 1 µM (JAK2): 2% | inhibition at 1 µM (EPH-B1): 0% | inhibition at 1 µM (PLK1): 7% | inhibition at 1 µM (EPH-B4): 0% | inhibition at 1 µM (PLK3): 5% | inhibition at 1 µM (TNK1): 0% | inhibition at 1 µM (CDK2-CYCLINE): 0% | inhibition at 1 µM (PRAK): 0% | inhibition at 1 µM (TRKA): 0% | inhibition at 1 µM (FER): 4% | inhibition at 1 µM (PRKD3): 0% | inhibition at 1 µM (TTK): 0% | inhibition at 1 µM (CHEK1): 0% | inhibition at 1 µM (MAP4K2): 0% | inhibition at 1 µM (PAK2): 0% | inhibition at 1 µM (YES): 0% | IC50 (Muscarinic M1 receptor): > 30 µM | IC50 (Nicotinic (CNS) Receptor): > 30 µM | IC50 [1]: 7 µM | EC50 (H1975 cells; Homo sapiens, NCI-H1975, 72 h, read-out: EC50 Proliferation): > 10 µM
Compound: O=C(Nc1nccs1)C(c1cc(F)ccc1O)N1Cc2ccccc2C1=O (centres unmarked) [EAI045, 2-(5-fluoro-2-hydroxyphenyl)-2-(1-oxo-2,3-dihydro-1H-isoindol-2-yl)-N-(1,3-thiazol-2-yl)acetamide]
anti-proliferative effect (H1975 cells; H1975, concentrations as high as 10 μM): no anti-proliferative effect | tumor response [2]: did not respond | EGFR autophosphorylation [3]: potently decreased, but did not completely eliminate EGFR autophosphorylation
